Results on three compounds are retold here after ChEMBL document CHEMBL4396885, “Thioether-based 2-aminobenzamide derivatives: Novel HDAC inhibitors with potent in vitro and in vivo antitumor activity” (Eur J Med Chem, 2019).

The IC50 is the concentration at which inhibition is half-maximal.

Experiment [1] concerns HCT-116. Put plainly: Antiproliferative activity against human HCT116 cells assessed as growth inhibition at 8 uM after 72 hrs by CCK-8 assay relative to control. It is filed as functional. The following applies: HCT-116, 72 h, read-out: GI.
In experiment [2] the test system is A-375. Put plainly: Antiproliferative activity against human A375 cells assessed as growth inhibition at 8 uM after 72 hrs by CCK-8 assay relative to control. The following applies: A-375, 72 h, read-out: GI. It counts as functional.
Experiment [3] deals with A549. Put plainly: Antiproliferative activity against human A549 cells assessed as growth inhibition at 2 uM after 72 hrs by CCK-8 assay relative to control. It is filed as functional. The note with it: A549, 72 h, read-out: GI. (Tetrazolium assays rely on reduction of a dye to a coloured formazan, in cell work by metabolically active cells.)
Experiment [4] has as its system HCT-116. The experiment in a line: Antiproliferative activity against human HCT116 cells assessed as growth inhibition at 2 uM after 72 hrs by CCK-8 assay relative to control. It counts as functional. The following applies: HCT-116, 72 h, read-out: GI.
The test system of experiment [5] is A-375. Put plainly: Antiproliferative activity against human A375 cells assessed as decrease in cell viability after 72 hrs by CCK-8 assay. It is filed as functional, cell-based. The note with it: A-375, 72 h. In outline:
(§1)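 Cells grown to 70–85% confluence (A375, A549, HCT116 in RPMI1640; HeLa, SMMC7721 in DMEM; 10% FBS, 37 °C, 5% CO2), seeded 4000/well, dosed after 12 h across a concentration range, incubated 72 h, then CCK-8 for 1 h; absorbance at 450 nm. IC50 as mean ± SD of three separate experiments.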

Experiment [6] deals with SMMC-7721. The experiment in a line: Antiproliferative activity against human SMMC7721 cells assessed as growth inhibition at 2 uM after 72 hrs by CCK-8 assay relative to control. It counts as functional. The following applies: SMMC-7721, 72 h, read-out: GI.
In experiment [7] the test system is HCT-116. Put plainly: Antiproliferative activity against human HCT116 cells assessed as decrease in cell viability after 72 hrs by CCK-8 assay. It counts as functional, cell-based. The note with it: HCT-116, 72 h. In outline:
as §1

In experiment [8] the test system is SMMC-7721. Put plainly: Antiproliferative activity against human SMMC7721 cells assessed as growth inhibition at 8 uM after 72 hrs by CCK-8 assay relative to control. It is filed as functional. The note with it: SMMC-7721, 72 h, read-out: GI.
Experiment [9] concerns A-375. The experiment in a line: Antiproliferative activity against human A375 cells assessed as growth inhibition at 2 uM after 72 hrs by CCK-8 assay relative to control. It counts as functional. The note with it: A-375, 72 h, read-out: GI.
Experiment [10] relates to HeLa. Put plainly: Antiproliferative activity against human HeLa cells assessed as growth inhibition at 2 uM after 72 hrs by CCK-8 assay relative to control. The note with it: read-out: GI. It is filed as functional.
Experiment [11] relates to HeLa. The experiment in a line: Antiproliferative activity against human HeLa cells assessed as growth inhibition at 8 uM after 72 hrs by CCK-8 assay relative to control. It counts as functional. The note with it: read-out: GI.
Experiment [12] concerns A549. The experiment in a line: Antiproliferative activity against human A549 cells assessed as growth inhibition at 8 uM after 72 hrs by CCK-8 assay relative to control. It is filed as functional. The note with it: A549, 72 h, read-out: GI.
The test system of experiment [13] is A549. Put plainly: Antiproliferative activity against human A549 cells assessed as decrease in cell viability after 72 hrs by CCK-8 assay. It is filed as functional, cell-based. The note with it: A549, 72 h. In outline:
as §1

The subject of experiment [14] is HeLa. The experiment in a line: Antiproliferative activity against human HeLa cells assessed as decrease in cell viability after 72 hrs by CCK-8 assay. It counts as functional, cell-based. In outline: as §1
Experiment [15] relates to SMMC-7721. The experiment in a line: Antiproliferative activity against human SMMC7721 cells assessed as decrease in cell viability after 72 hrs by CCK-8 assay. The following applies: SMMC-7721, 72 h. It counts as functional, cell-based. In outline:
as §1

For experiment [16], the target named is Histone deacetylase 3/NCoR1 (Homo sapiens, UniProt O15379). Put plainly: Inhibition of recombinant human HDAC3/NCOR1 assessed as decrease in deacetylation of FLUOR DE LYS SIRT1 substrate preincubated for 10 mins followed by substrate addition and measured after 30 mins by fluorescence based assay. It counts as protein-complex assay.
Chain of Histone deacetylase 3/NCoR1 (O15379 whole entry): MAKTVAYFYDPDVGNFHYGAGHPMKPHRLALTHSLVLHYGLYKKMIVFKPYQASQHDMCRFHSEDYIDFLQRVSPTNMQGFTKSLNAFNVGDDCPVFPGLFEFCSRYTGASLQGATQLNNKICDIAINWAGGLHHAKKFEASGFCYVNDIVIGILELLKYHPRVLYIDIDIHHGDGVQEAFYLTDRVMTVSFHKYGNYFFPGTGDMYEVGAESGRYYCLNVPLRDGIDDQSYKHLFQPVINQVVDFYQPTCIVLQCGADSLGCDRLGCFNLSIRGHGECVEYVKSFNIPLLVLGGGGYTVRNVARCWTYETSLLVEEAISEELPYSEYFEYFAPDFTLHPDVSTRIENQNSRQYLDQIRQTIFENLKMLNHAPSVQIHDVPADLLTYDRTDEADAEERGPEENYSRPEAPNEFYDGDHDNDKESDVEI
Chain of Histone deacetylase 3/NCoR1 (O75376 whole entry, further chain): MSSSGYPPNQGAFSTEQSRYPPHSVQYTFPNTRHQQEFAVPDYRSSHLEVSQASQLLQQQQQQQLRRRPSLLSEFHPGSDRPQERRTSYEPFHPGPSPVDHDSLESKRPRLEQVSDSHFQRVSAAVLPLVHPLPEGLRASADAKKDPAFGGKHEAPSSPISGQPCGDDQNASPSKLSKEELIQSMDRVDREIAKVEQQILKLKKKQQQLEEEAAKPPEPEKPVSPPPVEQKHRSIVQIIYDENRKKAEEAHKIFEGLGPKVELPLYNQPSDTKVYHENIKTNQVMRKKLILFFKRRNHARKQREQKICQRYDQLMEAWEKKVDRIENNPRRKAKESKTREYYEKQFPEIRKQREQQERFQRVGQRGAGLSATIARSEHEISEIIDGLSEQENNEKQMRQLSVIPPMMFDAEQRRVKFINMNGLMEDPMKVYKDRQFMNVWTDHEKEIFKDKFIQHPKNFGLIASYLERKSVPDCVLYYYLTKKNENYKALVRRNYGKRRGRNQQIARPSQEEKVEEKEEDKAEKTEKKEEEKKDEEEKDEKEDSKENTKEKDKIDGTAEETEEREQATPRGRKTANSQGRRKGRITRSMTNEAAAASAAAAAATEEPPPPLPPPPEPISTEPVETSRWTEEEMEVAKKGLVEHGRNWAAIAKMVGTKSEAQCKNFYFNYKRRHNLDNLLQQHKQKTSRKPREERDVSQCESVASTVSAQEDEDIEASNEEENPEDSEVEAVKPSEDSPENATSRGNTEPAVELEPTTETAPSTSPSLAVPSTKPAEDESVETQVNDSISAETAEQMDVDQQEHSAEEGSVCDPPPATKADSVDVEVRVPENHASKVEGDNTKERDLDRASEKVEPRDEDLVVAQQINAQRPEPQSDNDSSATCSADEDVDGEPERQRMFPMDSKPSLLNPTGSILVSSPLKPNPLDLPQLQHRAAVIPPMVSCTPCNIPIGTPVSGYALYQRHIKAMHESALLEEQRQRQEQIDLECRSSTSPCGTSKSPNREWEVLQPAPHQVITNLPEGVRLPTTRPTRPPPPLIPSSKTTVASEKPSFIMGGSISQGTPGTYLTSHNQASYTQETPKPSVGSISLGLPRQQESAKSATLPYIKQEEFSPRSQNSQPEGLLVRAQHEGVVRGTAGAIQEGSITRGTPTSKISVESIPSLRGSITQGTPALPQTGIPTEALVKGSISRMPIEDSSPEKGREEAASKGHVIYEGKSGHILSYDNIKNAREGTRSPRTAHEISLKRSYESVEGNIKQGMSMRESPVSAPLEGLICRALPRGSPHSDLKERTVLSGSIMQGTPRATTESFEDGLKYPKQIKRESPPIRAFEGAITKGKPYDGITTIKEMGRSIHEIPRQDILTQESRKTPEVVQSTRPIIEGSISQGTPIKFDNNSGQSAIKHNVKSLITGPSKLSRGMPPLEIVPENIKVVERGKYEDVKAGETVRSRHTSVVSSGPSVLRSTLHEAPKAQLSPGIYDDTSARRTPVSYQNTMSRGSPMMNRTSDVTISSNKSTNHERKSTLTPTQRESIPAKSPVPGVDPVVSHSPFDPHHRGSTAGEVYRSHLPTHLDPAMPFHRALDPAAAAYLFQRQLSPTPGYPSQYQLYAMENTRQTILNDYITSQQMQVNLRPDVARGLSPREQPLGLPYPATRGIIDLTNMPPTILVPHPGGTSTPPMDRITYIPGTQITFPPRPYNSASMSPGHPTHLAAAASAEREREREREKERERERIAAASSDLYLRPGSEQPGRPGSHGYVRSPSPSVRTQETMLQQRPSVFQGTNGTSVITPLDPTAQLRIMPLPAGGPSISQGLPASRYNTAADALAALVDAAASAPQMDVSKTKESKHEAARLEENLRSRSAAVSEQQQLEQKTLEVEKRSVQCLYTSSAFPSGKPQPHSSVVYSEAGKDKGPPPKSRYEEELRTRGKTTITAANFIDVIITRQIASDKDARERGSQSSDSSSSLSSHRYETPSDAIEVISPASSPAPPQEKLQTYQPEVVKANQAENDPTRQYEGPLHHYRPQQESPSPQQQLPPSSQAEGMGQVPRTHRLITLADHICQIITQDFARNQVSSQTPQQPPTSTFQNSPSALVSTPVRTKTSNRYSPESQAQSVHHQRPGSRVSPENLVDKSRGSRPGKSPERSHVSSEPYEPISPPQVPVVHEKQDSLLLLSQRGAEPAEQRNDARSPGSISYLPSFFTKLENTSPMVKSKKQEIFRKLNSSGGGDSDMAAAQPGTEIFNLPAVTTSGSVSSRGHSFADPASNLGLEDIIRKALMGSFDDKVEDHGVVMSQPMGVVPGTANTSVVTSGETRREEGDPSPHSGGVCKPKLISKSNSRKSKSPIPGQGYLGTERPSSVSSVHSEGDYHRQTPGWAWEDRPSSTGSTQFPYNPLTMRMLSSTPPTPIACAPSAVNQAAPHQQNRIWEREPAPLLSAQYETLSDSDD
For a further experiment, the target named is T1, Histone deacetylase 8 (Homo sapiens, UniProt Q9BY41).
T1 sequence (Q9BY41 whole entry): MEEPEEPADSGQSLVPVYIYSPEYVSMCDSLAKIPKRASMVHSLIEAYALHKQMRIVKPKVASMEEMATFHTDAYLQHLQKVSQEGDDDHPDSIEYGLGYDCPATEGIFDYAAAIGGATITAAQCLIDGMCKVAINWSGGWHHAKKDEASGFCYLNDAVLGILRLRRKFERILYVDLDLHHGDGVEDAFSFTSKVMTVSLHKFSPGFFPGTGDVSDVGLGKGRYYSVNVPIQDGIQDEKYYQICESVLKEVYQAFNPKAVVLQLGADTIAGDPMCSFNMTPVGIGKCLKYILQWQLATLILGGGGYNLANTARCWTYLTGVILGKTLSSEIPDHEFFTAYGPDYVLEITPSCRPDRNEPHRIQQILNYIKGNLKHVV
Put plainly: Inhibition of recombinant human HDAC8 assessed as decrease in deacetylation of FLUOR DE LYS substrate preincubated for 10 mins followed by substrate addition and measured after 30 mins by fluorescence based assay.

The target in the next experiment is Histone deacetylase. The experiment in a line: Inhibition of HDAC in human HeLa cell nuclear extract assessed as decrease in deacetylation of FLUOR DE LYS Green substrate preincubated for 10 mins followed by substrate addition and measured after 30 mins by fluorescence based assay. It counts as cell-free.
Experiment [17] concerns the target T2, Protein deacetylase HDAC6 (Homo sapiens, UniProt Q9UBN7).
T2 sequence (Q9UBN7 whole entry): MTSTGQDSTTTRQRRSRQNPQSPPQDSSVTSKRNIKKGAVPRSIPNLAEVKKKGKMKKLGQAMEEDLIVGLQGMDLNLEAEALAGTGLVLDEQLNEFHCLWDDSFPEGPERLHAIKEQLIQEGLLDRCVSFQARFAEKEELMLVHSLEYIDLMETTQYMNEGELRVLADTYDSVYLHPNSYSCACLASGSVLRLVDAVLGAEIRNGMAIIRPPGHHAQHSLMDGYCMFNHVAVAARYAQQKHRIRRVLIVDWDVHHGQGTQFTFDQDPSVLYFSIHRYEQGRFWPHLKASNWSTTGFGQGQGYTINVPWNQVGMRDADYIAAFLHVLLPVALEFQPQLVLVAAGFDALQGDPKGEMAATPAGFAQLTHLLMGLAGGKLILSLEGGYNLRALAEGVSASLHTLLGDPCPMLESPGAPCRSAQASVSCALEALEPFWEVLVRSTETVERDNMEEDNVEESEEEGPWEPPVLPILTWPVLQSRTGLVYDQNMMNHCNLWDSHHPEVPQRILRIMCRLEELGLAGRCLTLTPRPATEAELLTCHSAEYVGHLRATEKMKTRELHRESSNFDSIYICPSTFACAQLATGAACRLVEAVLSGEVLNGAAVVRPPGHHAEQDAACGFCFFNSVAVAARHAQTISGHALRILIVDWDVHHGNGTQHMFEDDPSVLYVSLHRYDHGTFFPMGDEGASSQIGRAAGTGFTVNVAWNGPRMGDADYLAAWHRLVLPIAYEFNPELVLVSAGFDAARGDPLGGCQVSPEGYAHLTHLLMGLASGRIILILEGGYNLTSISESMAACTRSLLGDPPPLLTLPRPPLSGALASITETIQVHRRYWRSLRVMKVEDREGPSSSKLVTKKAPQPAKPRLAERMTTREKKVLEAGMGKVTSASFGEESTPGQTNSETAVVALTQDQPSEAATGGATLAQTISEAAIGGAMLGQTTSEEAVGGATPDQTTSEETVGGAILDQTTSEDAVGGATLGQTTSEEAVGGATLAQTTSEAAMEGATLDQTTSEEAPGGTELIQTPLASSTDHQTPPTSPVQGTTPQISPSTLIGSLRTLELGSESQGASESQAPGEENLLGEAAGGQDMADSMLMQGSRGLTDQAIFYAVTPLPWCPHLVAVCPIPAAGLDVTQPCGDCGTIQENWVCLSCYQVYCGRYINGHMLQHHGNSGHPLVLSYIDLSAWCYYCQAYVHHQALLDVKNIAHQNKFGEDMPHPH
Put plainly: Inhibition of recombinant human His tagged HDAC6 expressed in baculovirus infected insect cells assessed as decrease in deacetylation of FLUOR DE LYS SIRT1 substrate by measuring decrease in fluorescence preincubated for 10 mins followed by substrate addition and measured after 30 mins by fluorescence based assay.

The target of a further experiment is Histone deacetylase 2 (Homo sapiens, UniProt Q92769). The experiment in a line: Inhibition of recombinant human HDAC2 assessed as decrease in deacetylation of FLUOR DE LYS Green substrate preincubated for 10 mins followed by substrate addition and measured after 30 mins by fluorescence based assay.
Chain of Histone deacetylase 2 (Q92769 whole entry): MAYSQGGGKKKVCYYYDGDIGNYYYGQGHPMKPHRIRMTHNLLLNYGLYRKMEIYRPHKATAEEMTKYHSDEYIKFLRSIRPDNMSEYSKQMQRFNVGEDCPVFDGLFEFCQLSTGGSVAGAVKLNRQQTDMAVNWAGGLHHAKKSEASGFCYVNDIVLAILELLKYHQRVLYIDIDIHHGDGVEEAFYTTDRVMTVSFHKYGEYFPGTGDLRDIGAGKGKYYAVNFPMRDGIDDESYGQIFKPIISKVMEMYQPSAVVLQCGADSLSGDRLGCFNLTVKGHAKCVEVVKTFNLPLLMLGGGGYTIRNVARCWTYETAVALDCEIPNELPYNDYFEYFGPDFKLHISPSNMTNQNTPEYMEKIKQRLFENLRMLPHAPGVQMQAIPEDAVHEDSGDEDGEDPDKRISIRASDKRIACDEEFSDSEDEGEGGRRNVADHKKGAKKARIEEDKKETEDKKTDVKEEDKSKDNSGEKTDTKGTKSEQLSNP
Another experiment deals with Histone deacetylase 1 (Homo sapiens, UniProt Q13547). The experiment in a line: Inhibition of recombinant human His tagged HDAC1 expressed in baculovirus infected insect cells assessed as decrease in deacetylation of FLUOR DE LYS Green substrate preincubated for 10 mins followed by substrate addition and measured after 30 mins by fluorescence based assay.
Chain of Histone deacetylase 1 (Q13547 whole entry): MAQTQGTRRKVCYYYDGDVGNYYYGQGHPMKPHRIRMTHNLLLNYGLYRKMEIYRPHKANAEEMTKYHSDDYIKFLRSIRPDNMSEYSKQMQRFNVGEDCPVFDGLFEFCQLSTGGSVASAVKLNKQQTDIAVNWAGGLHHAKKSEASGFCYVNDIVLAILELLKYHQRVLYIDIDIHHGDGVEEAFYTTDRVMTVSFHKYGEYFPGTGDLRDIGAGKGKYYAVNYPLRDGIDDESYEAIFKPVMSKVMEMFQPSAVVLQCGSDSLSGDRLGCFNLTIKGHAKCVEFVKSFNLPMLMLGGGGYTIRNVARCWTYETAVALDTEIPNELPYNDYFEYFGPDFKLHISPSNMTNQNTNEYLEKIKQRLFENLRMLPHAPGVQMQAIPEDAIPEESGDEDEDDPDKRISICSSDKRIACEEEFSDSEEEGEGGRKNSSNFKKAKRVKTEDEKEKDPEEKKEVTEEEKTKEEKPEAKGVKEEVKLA
In the next experiment the test system is NIH3T3. Put plainly: Cytotoxicity against mouse NIH/3T3 cells assessed as reduction in cell viability after 72 hrs by CCK-8 assay. It is filed as cell-based. The note with it: NIH3T3, 72 h.

Consider `COc1ccc(SCc2ccc(C(=O)Nc3ccccc3N)cc2)cc1OC`, for which the inhibition of growth at 8 µM in the experiment on HCT-116 [1] stood at 91.5%; in the experiment with A-375 [2], 84.6%; in the experiment with SMMC-7721 [8], 78.9%; in the experiment on HeLa [11], 79.9%; with A549 [12], 80.1%. Besides, the inhibition of growth at 2 µM amounted to 19.9% with A549 [3]; 33.6% in the experiment with HCT-116 [4]; 20.2% in the experiment on SMMC-7721 [6]; 18.1% in the experiment with A-375 [9]; 15.2% in the experiment on HeLa [10]. Besides, the IC50 with A-375 [5] worked out at 4420 nM; in the experiment on HCT-116 [7], 2000 nM; in the experiment on A549 [13] it was 5680 nM; in the experiment on HeLa [14], 3070 nM; in the experiment with SMMC-7721 [15], 3400 nM.
In the case of `Cc1cc(C)cc(SCc2ccc(C(=O)Nc3ccccc3N)cc2)c1`, the inhibition of growth at 8 µM in the experiment on HCT-116 [1] worked out at 72.9%; in the experiment on A-375 [2], 74.7%; in the experiment with SMMC-7721 [8], 85.1%; in the experiment with HeLa [11], 78.8%; in the experiment with A549 [12] it was 78.5%. Also, the 50% inhibitory concentration (IC50) in [16] is 381 nM; at Histone deacetylase 8, above 32000 nM; on Histone deacetylase, 10720 nM; in the experiment on A-375 [5], 3670 nM; in experiment [17], above 32000 nM; in the experiment on HCT-116 [7], 2490 nM. The IC50 was 139 nM at Histone deacetylase 2; 20 nM at Histone deacetylase 1; 3340 nM with NIH3T3; 2890 nM in the experiment with A549 [13]; 2090 nM in the experiment with HeLa [14]; 2760 nM in the experiment on SMMC-7721 [15]. The inhibition of growth at 2 µM in the experiment with A549 [3] stood at 33.3%; in the experiment with HCT-116 [4], 3.22%; with SMMC-7721 [6] it was 29.1%; with A-375 [9], 48.5%; in the experiment with HeLa [10], 40.1%.
`Nc1ccccc1NC(=O)c1ccc(CSc2nccc(C(F)(F)F)n2)cc1`: the inhibition of growth at 8 µM with HCT-116 [1] is 93.1%; in the experiment on A-375 [2], 80.1%; in the experiment on SMMC-7721 [8], 80.6%; in the experiment with HeLa [11], 83.4%; in the experiment on A549 [12], 95.1%. In addition, the IC50 in experiment [16] was 274 nM; on Histone deacetylase 8, above 32000 nM; on Histone deacetylase, 1995 nM; in the experiment on A-375 [5], 1550 nM; in [17] it was above 32000 nM; in the experiment on HCT-116 [7] it was 1140 nM. Besides, the 50% inhibitory concentration (IC50) at Histone deacetylase 2 was 441 nM; at Histone deacetylase 1, 11 nM; in the experiment on NIH3T3, 1850 nM; in the experiment on A549 [13], 970 nM; with HeLa [14], 1140 nM; in the experiment with SMMC-7721 [15] it was 1890 nM. The inhibition of growth at 2 µM in the experiment with A549 [3] was 75.4%; in the experiment on HCT-116 [4], 82.7%; in the experiment with SMMC-7721 [6] it was 66.1%; with A-375 [9], 54.4%; in the experiment on HeLa [10], 68.3%.
